ChEMBL document CHEMBL1126155, “Renin inhibitory pentols showing improved enteral bioavailability” (J Med Chem, 1992)

Tests used:
Renin [1] = target: T1, Renin (Homo sapiens, UniProt P00797); experiment: Concentration required for 50% inhibition of human kidney renin
T1 sequence (P00797 whole entry): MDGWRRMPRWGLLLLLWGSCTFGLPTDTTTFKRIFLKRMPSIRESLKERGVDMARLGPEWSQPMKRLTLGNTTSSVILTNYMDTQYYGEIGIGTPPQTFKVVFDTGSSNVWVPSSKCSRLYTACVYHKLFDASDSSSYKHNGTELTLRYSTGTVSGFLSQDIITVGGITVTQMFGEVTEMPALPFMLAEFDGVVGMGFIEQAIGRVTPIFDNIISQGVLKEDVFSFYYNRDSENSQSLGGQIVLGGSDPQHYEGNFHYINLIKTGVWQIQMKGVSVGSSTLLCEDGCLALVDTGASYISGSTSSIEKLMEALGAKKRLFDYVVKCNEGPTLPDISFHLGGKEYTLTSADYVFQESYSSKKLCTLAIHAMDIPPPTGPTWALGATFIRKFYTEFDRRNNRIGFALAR

Renin [2] = target: T1, Renin; experiment: Concentration required for 50% inhibition of human plasma renin; assay type: cell-free
Method in brief: (§1)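 Plasma renin from dog, human, rat, rhesus monkey or sheep plasma; assayed by a previously described plasma method, modified to be buffered at pH 7.4; IC50 in M.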

Cathepsin D = Cathepsin D (Homo sapiens, UniProt P07339); experiment: Concentration required for 50% inhibition of cathepsin D
Chain of Cathepsin D (P07339 65-162 limits assumed): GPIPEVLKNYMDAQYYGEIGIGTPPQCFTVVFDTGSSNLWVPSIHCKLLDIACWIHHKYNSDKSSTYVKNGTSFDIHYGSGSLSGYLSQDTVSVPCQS
Chain of Cathepsin D (P07339 169-412 limits assumed): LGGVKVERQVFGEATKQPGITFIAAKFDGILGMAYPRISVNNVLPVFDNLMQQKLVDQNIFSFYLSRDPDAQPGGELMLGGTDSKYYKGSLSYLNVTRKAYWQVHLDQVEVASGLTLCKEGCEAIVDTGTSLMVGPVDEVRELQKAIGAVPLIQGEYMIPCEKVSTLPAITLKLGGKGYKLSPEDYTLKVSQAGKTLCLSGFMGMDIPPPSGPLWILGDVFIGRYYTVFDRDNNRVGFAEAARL
Method in brief: (§2)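 Pepsin and cathepsin D inhibition measured by an earlier-described method; inhibitor tested at concentrations up to 10^-4 M.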

Pepsin A = Pepsin A (Homo sapiens, UniProt P0DJD9); experiment: Inhibition of pepsin; method in brief: as §2
Chain of Pepsin A (P0DJD9 whole entry): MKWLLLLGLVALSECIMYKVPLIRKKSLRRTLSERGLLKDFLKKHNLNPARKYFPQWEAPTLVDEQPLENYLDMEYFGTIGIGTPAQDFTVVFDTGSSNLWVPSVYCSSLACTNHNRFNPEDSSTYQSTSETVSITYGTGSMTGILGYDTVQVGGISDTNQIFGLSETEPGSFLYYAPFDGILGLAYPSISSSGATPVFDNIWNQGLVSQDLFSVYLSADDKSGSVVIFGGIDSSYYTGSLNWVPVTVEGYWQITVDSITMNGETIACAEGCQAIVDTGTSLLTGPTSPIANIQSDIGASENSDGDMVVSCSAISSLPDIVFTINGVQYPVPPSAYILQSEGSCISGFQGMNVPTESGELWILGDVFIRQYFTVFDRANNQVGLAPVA

Renin [3] = target: T2, Renin (Rattus norvegicus, UniProt P08424); experiment: Concentration required for 50% inhibition of rat plasma renin; assay type: cell-free; method in brief: as §1
T2 sequence (P08424 whole entry): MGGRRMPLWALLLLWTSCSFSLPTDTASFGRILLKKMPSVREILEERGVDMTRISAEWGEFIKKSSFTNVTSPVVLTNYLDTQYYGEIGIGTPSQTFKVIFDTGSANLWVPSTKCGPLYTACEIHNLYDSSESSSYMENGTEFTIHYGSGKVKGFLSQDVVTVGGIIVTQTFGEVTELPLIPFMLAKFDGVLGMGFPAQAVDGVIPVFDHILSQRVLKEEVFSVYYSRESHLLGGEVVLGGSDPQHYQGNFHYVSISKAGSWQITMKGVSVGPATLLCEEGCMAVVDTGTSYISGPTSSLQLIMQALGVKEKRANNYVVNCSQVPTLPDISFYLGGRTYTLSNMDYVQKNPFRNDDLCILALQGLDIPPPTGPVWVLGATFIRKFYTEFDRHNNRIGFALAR

Renin (Canis familiaris) = experiment: Concentration required for 50% inhibition of dog plasma renin
Renin (Ovis aries) = experiment: Concentration required for 50% inhibition of sheep plasma renin
Renin (Macaca mulatta) = experiment: Concentration required for 50% inhibition of rhesus monkey plasma renin

Row | Compound | IC50 (Renin [1]) [nM] | IC50 (Renin [2]) [nM] | IC50 (Cathepsin D) [nM] | IC50 (Pepsin A) [nM] | IC50 (Renin [3]) [nM] | IC50 (Renin (Canis familiaris)) [nM] | IC50 (Renin (Ovis aries)) [nM] | IC50 (Renin (Macaca mulatta)) [nM]
1 | CN(CCN(C)C(=O)N1CCOCC1)C(=O)O[C@@H](Cc1ccccc1)C(=O)NC(Cc1cnc[nH]1)C(=O)N[C@@H](CC1CCCCC1)[C@@H](O)[C@@H](O)[C@H](O)[C@H](O)CO (stereo partly specified) | 2.4 | 1.5 | – | – | – | – | – | –
2 | CCC[C@H](NC(=O)[C@H](Cc1ccccc1)NC(=O)[C@@H](N)[C@@H](C)CC)C(=O)N[C@@H](CC1CCCCC1)[C@@H](O)[C@@H](O)[C@H](O)[C@H](O)CO | 50 | 110 | – | – | – | – | – | –
3 | CCC[C@H](NC(=O)[C@H](Cc1ccccc1)NC(=O)[C@@H](N)[C@@H](C)CC)C(=O)N[C@@H](CC1CCCCC1)[C@@H](O)[C@@H](O)[C@H](O)[C@@H](O)CO | 120 | 420 | – | – | – | – | – | –

The next lines start with the values.

Row | IC50 (Renin [1]) [nM] | IC50 (Renin [2]) [nM] | IC50 (Cathepsin D) [nM] | IC50 (Pepsin A) [nM] | IC50 (Renin [3]) [nM] | IC50 (Renin (Canis familiaris)) [nM] | IC50 (Renin (Ovis aries)) [nM] | IC50 (Renin (Macaca mulatta)) [nM] | Compound
4 | 4.4 | 4.5 | > 100000 | > 100000 | 8000 | 110 | 100 | 11 | CC(C)(C)S(=O)(=O)CC(Cc1ccccc1)C(=O)NC(Cc1c[nH]cn1)C(=O)N[C@@H](CC1CCCCC1)[C@@H](O)[C@@H](O)[C@H](O)[C@H](O)CO (stereo partly specified)
5 | 12 | 22 | – | – | – | – | – | – | N[C@H]1CC[C@@H](C(=O)N[C@@H](Cc2ccccc2)C(=O)NC(Cc2c[nH]cn2)C(=O)N[C@@H](CC2CCCCC2)[C@@H](O)[C@@H](O)[C@H](O)[C@H](O)CO)CC1 (stereo partly specified)
